One series relates to Aspergillus niger. The experiment in a line: Antimicrobial activity against Aspergillus niger after 7 days by tube dilution method. The following applies: 168 h. The series is classed as functional. Put shortly:
(§1)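 Tube dilution in DMSO (stock 100 mg/ml) with serial dilutions; incubation 37 °C for 48 h for C. albicans (other organisms' times truncated in text). MIC read as lowest concentration inhibiting visible growth. Norfloxacin (bacteria) and fluconazole (fungi) as reference drugs.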

A further series concerns Staphylococcus aureus. Nature of the series: Antimicrobial activity against Staphylococcus aureus after 24 hrs by tube dilution method. It counts as functional. Put shortly: as §1
For a further series, the system named is Bacillus subtilis. Nature of the series: Antimicrobial activity against Bacillus subtilis after 24 hrs by tube dilution method. It counts as functional. The method in brief: as §1
A further series relates to Escherichia coli. The experiment in a line: Antimicrobial activity against Escherichia coli after 24 hrs by tube dilution method. It counts as functional. Put shortly: as §1
The next series has as its system Candida albicans. The experiment in a line: Antimicrobial activity against Candida albicans after 48 hrs by tube dilution method. It counts as functional. The method in brief: as §1
In a further series the test system is Human alphaherpesvirus 2. The experiment in a line: Antiviral activity against HSV2 G infected in human HEL cells assessed as reduction in virus-induced cytopathogenicity after 3 days. It counts as functional, organism-based. The settings on record: Human alphaherpesvirus 2, strain G, 72 h. (In general: Cytopathic effects are the visible damage that an infection or toxin causes in cultured cells.)

For series [1], the system named is Human alphaherpesvirus 1. The experiment in a line: Antiviral activity against thymidine kinase-deficient acyclovir-resistant HSV1 KOS infected in human HEL cells assessed as reduction in virus-induced cytopathogenicity after 3 days. The series is classed as functional, organism-based. The following applies: Human alphaherpesvirus 1, KOS, 72 h.
Series [2] is described as follows: Cytotoxicity against human HEL cells assessed as alteration in cell morphology. The series is classed as cell-based. Put shortly:
(§2)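 Uninfected cell cultures tested in parallel with the CPE-reduction antiviral assay; cells grown to confluency, then serial compound dilutions added and incubated at 37 °C (3 days in the parallel antiviral set-up). Read-out is microscopic examination of morphology; value is the minimum cytotoxic concentration, the lowest causing a microscopically detectable alteration of normal cell morphology.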

Series [3] deals with Vesicular stomatitis virus. Nature of the series: Antiviral activity against VSV infected in human HEL cells assessed as reduction in virus-induced cytopathogenicity after 3 days. The settings on record: 72 h. It counts as functional, organism-based.
The test system of series [4] is Human alphaherpesvirus 1. The experiment in a line: Antiviral activity against HSV1 KOS infected in human HEL cells assessed as reduction in virus-induced cytopathogenicity after 3 days. The series is classed as functional, organism-based. The settings on record: Human alphaherpesvirus 1, KOS, 72 h.
Another series deals with Coxsackievirus B4. Nature of the series: Antiviral activity against Coxsackievirus B4 infected in african green monkey Vero cells assessed as reduction in virus-induced cytopathogenicity after 3 days. The series is classed as functional, organism-based. The following applies: Enterovirus B, 72 h.
The next series has as its system Sindbis virus. Nature of the series: Antiviral activity against Sindbis virus infected in african green monkey Vero cells assessed as reduction in virus-induced cytopathogenicity after 3 days. The following applies: 72 h. It counts as functional, organism-based.
The subject of series [5] is Mammalian orthoreovirus 1. Nature of the series: Antiviral activity against Reovirus 1 infected in african green monkey Vero cells assessed as reduction in virus-induced cytopathogenicity after 3 days. The series is classed as functional, organism-based. The settings on record: Mammalian orthoreovirus 1, Vero, 72 h.
A short description of series [6]: Cytotoxicity against african green monkey Vero cells assessed as alteration in cell morphology. The series is classed as cell-based. The following applies: chlorocebus sabaeus. The method in brief: as §2
Series [7] can be described thus: Cytotoxicity against human HeLa cells assessed as alteration in cell morphology. It counts as cell-based. The method in brief: as §2

In brackets after ≈: the same amount, converted by molar mass. A value given as a limit tells only on which side of the number the result lay.

Consider `Clc1cccc(-c2ncc[nH]2)c1`, for which the minimum fungicidal concentration (MFC) against Aspergillus niger and against Candida albicans was 280 µM (≈ 50 µg/mL) throughout. The MIC (commonly the smallest concentration in the dilution series that meets the test's criterion for growth inhibition) was 35 µM (≈ 6.25 µg/mL) in the series with Aspergillus niger; 4 µM (≈ 0.714 µg/mL) in the series on Staphylococcus aureus; 17 µM (≈ 3.04 µg/mL) with Bacillus subtilis; 702 µM (≈ 125 µg/mL) against Escherichia coli; 35 µM (≈ 6.25 µg/mL) against Candida albicans. The results for the minimum bactericidal concentration (MBC) in the series on Staphylococcus aureus, in the series on Bacillus subtilis and with Escherichia coli were 35 µM (≈ 6.25 µg/mL), 140 µM (≈ 25 µg/mL) and 561 µM (≈ 100 µg/mL), respectively.
As for `Nc1ccn(C[C@@H](CO)OCP(=O)(O)O)c(=O)n1.O.O` [CIDOFOVIR], the EC50 (commonly the concentration giving half of the maximal effect) in the series with Human alphaherpesvirus 2 is 2 µg/mL; in the series with Human alphaherpesvirus 1 [1] it was 2 µg/mL; in series [3], greater than 250 µg/mL. Besides, in series [2], the MCC is greater than 250 µg/mL.
Consider `COc1ccc(-c2ncc[nH]2)cc1`, for which the MFC against Aspergillus niger and with Candida albicans was 526 µM (≈ 91.6 µg/mL) each time. In addition, the minimal inhibitory concentration (MIC) turned out to be 65 µM (≈ 11.3 µg/mL) with Aspergillus niger; 4 µM (≈ 0.697 µg/mL) against Staphylococcus aureus; 4 µM (≈ 0.697 µg/mL) in the series on Bacillus subtilis; 32 µM (≈ 5.57 µg/mL) with Escherichia coli; 65 µM (≈ 11.3 µg/mL) in the series with Candida albicans. In addition, the results for the MBC in the series on Staphylococcus aureus, in the series on Bacillus subtilis and against Escherichia coli were 32 µM (≈ 5.57 µg/mL), 32 µM (≈ 5.57 µg/mL) and 263 µM (≈ 45.8 µg/mL), respectively.
As for `Brc1ccc(-c2ncc[nH]2)cc1`, the values for the minimum fungicidal concentration (MFC) in the series on Aspergillus niger and in the series on Candida albicans were 112 µM (≈ 25 µg/mL) and 224 µM (≈ 50 µg/mL), respectively. In addition, the minimum inhibitory concentration (MIC) in the series on Aspergillus niger amounted to 14 µM (≈ 3.12 µg/mL); with Staphylococcus aureus it was 3 µM (≈ 0.669 µg/mL); in the series on Bacillus subtilis, 3 µM (≈ 0.669 µg/mL); with Escherichia coli it was 3 µM (≈ 0.669 µg/mL); against Candida albicans, 28 µM (≈ 6.25 µg/mL). Moreover, the MBC against Staphylococcus aureus, in the series with Bacillus subtilis and against Escherichia coli was 28 µM (≈ 6.25 µg/mL) throughout.
On to `O=[N+]([O-])c1cccc(-c2ncc[nH]2)c1`, for which the MFC in the series on Aspergillus niger and against Candida albicans was 264 µM (≈ 49.9 µg/mL) in each case. Moreover, the minimal inhibitory concentration (MIC) with Aspergillus niger was determined as 33 µM (≈ 6.24 µg/mL); in the series on Staphylococcus aureus, 4 µM (≈ 0.757 µg/mL); with Bacillus subtilis, 4 µM (≈ 0.757 µg/mL); with Escherichia coli it was 4 µM (≈ 0.757 µg/mL); against Candida albicans, 33 µM (≈ 6.24 µg/mL). The MBC in the series with Staphylococcus aureus, against Bacillus subtilis and with Escherichia coli was 33 µM (≈ 6.24 µg/mL) each time.
`NC(=O)c1ncn([C@@H]2O[C@H](CO)[C@@H](O)[C@H]2O)n1` [RIBAVIRIN]: the EC50 (in the series on Human alphaherpesvirus 1 [4]; with Human alphaherpesvirus 2; in the series with Coxsackievirus B4; in the series on Sindbis virus; with Human alphaherpesvirus 1 [1]; in [5]) was greater than 250 µg/mL throughout. In addition, the MCC in series [2], in series [6] and in series [7] was greater than 250 µg/mL throughout.
As to `Cc1cccc(-c2ncc[nH]2)c1C`, the MFC (as a rule, the lowest tested concentration that kills the fungus rather than only halting it) in the series on Aspergillus niger turned out to be 144 µM (≈ 24.8 µg/mL); in the series with Candida albicans it was 289 µM (≈ 49.8 µg/mL). Further, the minimum inhibitory concentration (MIC) was 17 µM (≈ 2.93 µg/mL) against Aspergillus niger; 4 µM (≈ 0.689 µg/mL) against Staphylococcus aureus; 4 µM (≈ 0.689 µg/mL) against Bacillus subtilis; 4 µM (≈ 0.689 µg/mL) against Escherichia coli; 72 µM (≈ 12.4 µg/mL) in the series with Candida albicans. In addition, the MBC against Staphylococcus aureus, with Bacillus subtilis and in the series on Escherichia coli was 36 µM (≈ 6.2 µg/mL) in each case.
Regarding `Clc1ccc(-c2ncc[nH]2)cc1`, the MFC in the series with Aspergillus niger is 561 µM (≈ 100 µg/mL); with Candida albicans, 280 µM (≈ 50 µg/mL). In addition, the minimal inhibitory concentration (MIC) with Aspergillus niger came out at 702 µM (≈ 125 µg/mL); against Staphylococcus aureus it was 4 µM (≈ 0.714 µg/mL); against Bacillus subtilis, 8 µM (≈ 1.43 µg/mL); against Escherichia coli it was 8 µM (≈ 1.43 µg/mL); against Candida albicans it was 35 µM (≈ 6.25 µg/mL). Further, the minimum bactericidal concentration (MBC) (usually the smallest concentration meeting the test's criterion for killing) with Staphylococcus aureus was found to be 35 µM (≈ 6.25 µg/mL); in the series with Bacillus subtilis, 702 µM (≈ 125 µg/mL); against Escherichia coli, 702 µM (≈ 125 µg/mL).
For the compound `O=[N+]([O-])c1ccccc1-c1ncc[nH]1`, the minimum fungicidal concentration (MFC) against Aspergillus niger and in the series on Candida albicans was 264 µM (≈ 49.9 µg/mL) each time. Further, the minimal inhibitory concentration (MIC) with Aspergillus niger is 33 µM (≈ 6.24 µg/mL); in the series with Staphylococcus aureus, 4 µM (≈ 0.757 µg/mL); with Bacillus subtilis it was 4 µM (≈ 0.757 µg/mL); in the series with Escherichia coli, 4 µM (≈ 0.757 µg/mL); with Candida albicans, 33 µM (≈ 6.24 µg/mL). Besides, the MBC against Staphylococcus aureus, against Bacillus subtilis and against Escherichia coli was 33 µM (≈ 6.24 µg/mL) each time.

The values are drawn from ChEMBL document CHEMBL1158343, “Synthesis, antimicrobial and antiviral evaluation of substituted imidazole derivatives” (Eur J Med Chem, 2009).
